The record followed here is PubChem BioAssay AID651944 (The Scripps Research Institute Molecular Screening Center, 2012).

Calls of active or inactive are those of the source.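 Rule for the calls: active = IC50 at or below 10 µM; inactive = IC50 above 10 µM.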

The subject of this assay is E. coli V66 + mutant T4 phage, OD growth. In words: OD loss of phage-infected RecBCD+ E. coli – absorbance, round 2, counter-screen for AddAB inhibitor project, dose response (AID 651944). Put shortly: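 Assay system: recBCD+ Escherichia coli strain V66 challenged with mutant T4 phage | Medium: Cation-adjusted Mueller Hinton broth with 0.1% glycerol | Compound dosing: 10 doses, 1:3 steps, from 118.6 µM | Incubation: Compound preincubation 60 min, then phage 18 h, 37 °C | Detection: Absorbance at 600 nm | Evaluation: IC50 from four-parameter curve fit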
A general note: Counterscreens check selectivity or assay interference.
For orientation: IC50 means the concentration that gives 50% inhibition. Turning to `CCn1cc(C(=O)O)c(=O)c2cnc(N3CCN(C(=S)NC(=O)c4cccc(C)c4)CC3)nc21`, the IC50 is > 39.5 µM (inactive).
The result for `CCn1cc(C(=O)O)c(=O)c2cnc(N3CCN(C(=S)Nc4ccccc4OC)CC3)nc21` reads > 119 µM (inactive); that for `CCn1cc(C(=O)O)c(=O)c2cnc(N3CCN(C(=S)Nc4ccc(Cl)cc4)CC3)nc21`, 80.9 µM (inactive); that for `CCn1cc(C(=O)O)c(=O)c2cnc(N3CCN(C(=S)Nc4cccc(C(F)(F)F)c4)CC3)nc21`, 77.8 µM (inactive).
Turning to `CCn1cc(C(=O)O)c(=O)c2cnc(N3CCN(C(=S)Nc4ccccc4F)CC3)nc21`, the IC50 was > 119 µM (inactive).
As to `CCn1cc(C(=O)O)c(=O)c2cnc(N3CCN(C(=S)NCc4ccccc4)CC3)nc21`, the IC50 is > 119 µM (inactive).
